Results from ChEMBL document CHEMBL1126297, “Synthesis and evaluation of analogues of (Z)-1-(4-methoxyphenyl)-2-(3,4,5-trimethoxyphenyl)ethene as potential cytotoxic and antimitotic agents” (J Med Chem, 1992).

What was measured:
Type in all cases: functional
MCF7 = assay: Cytotoxicity against human MCF-7 breast cancer cell line.; conditions: read-out: ED50 (the source's name)
In short: (§1)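 MTT colorimetric assay run in the Purdue Cell Culture Laboratory. Poorly water-soluble compounds were serially diluted in DMSO and added as 0.5 μL aliquots per well. Cells were incubated with compound for 6 days before MTT was added. […] The reported ED50 is the mean of two determinations.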

MLM = assay: Cytotoxicity against human MLM melanoma cell line.; conditions: read-out: ED50 (the source's name); in short: as §1
SK-MEL-5 = assay: Compound was evaluated for cytotoxicity against human SKMEL-5 melanoma cell line.; conditions: read-out: ED50 (the source's name); in short: as §1
A549 = assay: Compound was evaluated for cytotoxicity against human A-549 non-small cell lung cancer cell line.; conditions: read-out: ED50 (the source's name); in short: as §1
HT-29 = assay: Cytotoxicity against human HT-29 colon cell line.; conditions: read-out: ED50 (the source's name); in short: as §1
Bos taurus = species on record: Bos taurus; assay: Inhibition of tubulin polymerization
In short: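 Bovine brain tubulin, purified to electrophoretic homogeneity, was preincubated at 37 °C with a range of compound concentrations and then chilled on ice. GTP was added and polymerization followed at 37 °C by turbidity at 350 nm. Extent was read at 20 min against two controls per experiment, and IC50 was determined graphically. Actives were run in ≥3 independent assays, inactives (IC50 > 40 μM) in ≥2.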

Structure (SMILES)	EC50 (MCF7) [µM]	EC50 (MLM) [µM]	EC50 (SK-MEL-5) [µM]	EC50 (A549) [µM]	EC50 (HT-29) [µM]	IC50 (Bos taurus) [µM]
COc1ccc(Cc2cc(OC)c(OC)c(OC)c2)cc1	1.9	1.3	1.2	1.5	1.3	15
COc1ccc(C(C#N)Cc2cc(OC)c(OC)c(OC)c2)cc1 (stereo not drawn)	14.3	21.1	6.4	11.5	9.4	> 40
COc1ccc(CC2c3cc(OC)c(OC)c(OC)c3CCN2C)cc1 (stereo not drawn)	22.7	> 25	8.8	11.4	9.7	> 40
COc1ccc(/C=C\c2cc(OC)c(O[Si](C)(C)C(C)(C)C)c(OC)c2)cc1	> 25	> 25	> 25	> 25	9	> 40
COc1ccc(/C(=C\c2cc(OC)c(OC)c(OC)c2)C(=O)O)cc1	1.9	> 25	2.3	5.2	5.9	> 40
CCc1ccc(CCc2cc(OC)c(OC)c(OC)c2)cc1	0.16	0.27	0.047	0.088	0.016	18
COc1cc(CCc2ccc(SC)cc2)cc(OC)c1OC	0.2	1.3	0.24	0.15	0.4	> 40
COc1ccc(CC(C#N)c2cc(OC)c(OC)c(OC)c2)cc1 (stereo not drawn)	1.4	1.6	4.1	9.6	7.5	11
COc1ccc(Cc2c3cc(OC)c(OC)c(OC)c3cc[n+]2C)cc1	> 25	> 25	2.1	19.5	20.5	> 40
COc1ccc(/C=C/c2ccc(OC)c(OC)c2)cc1	> 25	> 25	> 25	11.7	> 25	> 40
COc1cc(/C=C/c2ccc(C(C)(C)C)cc2)cc(OC)c1OC	> 25	> 25	> 25	> 25	> 25	> 40
COc1ccc(C(=O)c2cc(OC)c(OC)c(OC)c2)cc1	1.5	1.3	1.2	1.1	1.3	7.4
COc1cc2ccc3c(OC)cccc3c2c(OC)c1OC	14.6	> 25	12	> 25	9.3	> 40
COc1cccc(/C=C(/C(=O)O)c2cc(OC)c(OC)c(OC)c2)c1	> 25	> 25	0.05	0.025	0.12	> 40
COc1ccc2c(c1)CN1CCc3c(cc(OC)c(OC)c3OC)C1C2 (stereo not drawn)	> 25	> 25	> 25	> 25	> 25	> 40
CCCOc1ccc(/C=C/c2cc(OC)c(OC)c(OC)c2)cc1	12.5	> 25	> 25	9.2	> 25	> 40
COc1cc(/C=C/c2ccc(C)cc2)cc(OC)c1OC	1.9	6.3	0.8	1.1	0.9	> 40

Structure (SMILES)	EC50 (MCF7) [µM]	EC50 (MLM) [µM]	EC50 (SK-MEL-5) [µM]	EC50 (A549) [µM]	EC50 (HT-29) [µM]	IC50 (Bos taurus) [µM]
COc1cc(/C=C/c2ccc(C(C)C)cc2)cc(OC)c1OC	18.4	> 25	11.1	9.8	6.8	> 40
COC(=O)/C(=C/c1cccc(OC)c1)c1cc(OC)c(OC)c(OC)c1	1.3	15.5	1.5	1.3	0.7	> 40
COC(=O)C(Cc1cc(OC)c(OC)c(OC)c1)c1ccc(OC)cc1 (stereo not drawn)	> 25	> 25	> 25	> 25	> 25	> 40
COc1ccc(/C=C/c2cc(OC)c(O[Si](C)(C)C(C)(C)C)c(OC)c2)cc1	> 25	> 25	> 25	> 25	> 25	> 40
COc1ccc(/C=C\c2cc(OC)c(OCc3ccccc3)c(OC)c2)cc1	1.92	> 25	0.61	1.04	0.95	> 40
COc1ccc(/C=C\c2cc(OC)c(OC(C)=O)c(OC)c2)cc1	> 25	> 25	0.6	21.5	8.7	24
COc1ccc(CC2NCCc3c2cc(OC)c(OC)c3OC)cc1 (stereo not drawn)	> 25	> 25	> 25	19.3	20.2	> 40
COc1ccc(/C=C/c2cc(OC)c(OCc3ccccc3)c(OC)c2)cc1	> 25	> 25	> 25	> 25	17.8	> 40
COc1cc(/C=C\c2ccc(C(C)(C)C)cc2)cc(OC)c1OC	1.57	4.32	0.21	1.02	0.88	> 40
CCN(CC)CCOc1ccc(CCc2cc(OC)c(OC)c(OC)c2)cc1	4.3	> 25	8.5	6.8	5.2	> 40
CCc1ccc(/C=C\c2cc(OC)c(OC)c(OC)c2)cc1	0.072	0.0075	0.00086	0.012	0.0027	3.4
COc1cc(/C=C\c2ccc(SC)cc2)cc(OC)c1OC	0.0054	0.0033	4e-06	0.00019	1.8e-06	6.2
CCNC(=O)/C(=C/c1ccc(OC)cc1)c1cc(OC)c(OC)c(OC)c1	3.7	> 25	7.05	3.4	1.8	> 40
COc1ccc(C2Cc3cc(OC)c(OC)c(OC)c3C2=O)cc1 (stereo not drawn)	> 25	> 25	> 25	> 25	> 25	> 40
CCCOc1ccc(CCc2cc(OC)c(OC)c(OC)c2)cc1	3.9	15	6.7	7.2	6.4	> 40
COc1ccc(/C=C(/C(=O)O)c2cc(OC)c(OC)c(OC)c2)cc1	12.8	> 25	9.1	13.9	8.4	> 40
